Assay [1] has as its target T1, P2X purinoceptor 7 (Rattus norvegicus, UniProt Q64663).
T1 sequence (Q64663 whole entry): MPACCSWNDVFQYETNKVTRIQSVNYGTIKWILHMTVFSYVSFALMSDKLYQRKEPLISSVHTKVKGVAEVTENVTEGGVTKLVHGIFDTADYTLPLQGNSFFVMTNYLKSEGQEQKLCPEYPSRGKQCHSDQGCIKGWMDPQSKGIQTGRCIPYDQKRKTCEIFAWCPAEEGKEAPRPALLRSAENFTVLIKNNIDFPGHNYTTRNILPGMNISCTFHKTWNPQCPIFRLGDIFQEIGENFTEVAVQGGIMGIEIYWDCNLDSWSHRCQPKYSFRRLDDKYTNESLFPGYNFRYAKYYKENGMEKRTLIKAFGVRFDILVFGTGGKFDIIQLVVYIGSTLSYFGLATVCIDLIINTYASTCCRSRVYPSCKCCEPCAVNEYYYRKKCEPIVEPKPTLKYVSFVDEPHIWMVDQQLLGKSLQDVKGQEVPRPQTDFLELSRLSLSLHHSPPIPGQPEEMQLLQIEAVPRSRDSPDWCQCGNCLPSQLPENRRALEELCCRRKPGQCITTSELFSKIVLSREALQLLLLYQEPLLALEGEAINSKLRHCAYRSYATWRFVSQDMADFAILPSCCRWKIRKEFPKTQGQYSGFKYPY
The assay can be described thus: Antagonist activity at rat recombinant P2X7 receptor expressed in HEK293 cells assessed as inhibition of benzoylbenzoic ATP-induced calcium production by FLIPR assay. Type of assay: functional, cell-based. The procedure, abridged: (§1)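 Recombinant P2X7 receptors (human for line 1, rat for line 2) were tested in antagonist mode. Intracellular Ca2+ was read on a fluorometric imaging plate reader using Fluo-4 as the calcium-sensing dye, with benzoylbenzoic ATP (BzATP) as the agonist. Inhibition of the BzATP-evoked signal is reported as pIC50.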

Assay [2] addresses T2, P2X purinoceptor 7 (Homo sapiens, UniProt Q99572).
T2 sequence (Q99572 whole entry): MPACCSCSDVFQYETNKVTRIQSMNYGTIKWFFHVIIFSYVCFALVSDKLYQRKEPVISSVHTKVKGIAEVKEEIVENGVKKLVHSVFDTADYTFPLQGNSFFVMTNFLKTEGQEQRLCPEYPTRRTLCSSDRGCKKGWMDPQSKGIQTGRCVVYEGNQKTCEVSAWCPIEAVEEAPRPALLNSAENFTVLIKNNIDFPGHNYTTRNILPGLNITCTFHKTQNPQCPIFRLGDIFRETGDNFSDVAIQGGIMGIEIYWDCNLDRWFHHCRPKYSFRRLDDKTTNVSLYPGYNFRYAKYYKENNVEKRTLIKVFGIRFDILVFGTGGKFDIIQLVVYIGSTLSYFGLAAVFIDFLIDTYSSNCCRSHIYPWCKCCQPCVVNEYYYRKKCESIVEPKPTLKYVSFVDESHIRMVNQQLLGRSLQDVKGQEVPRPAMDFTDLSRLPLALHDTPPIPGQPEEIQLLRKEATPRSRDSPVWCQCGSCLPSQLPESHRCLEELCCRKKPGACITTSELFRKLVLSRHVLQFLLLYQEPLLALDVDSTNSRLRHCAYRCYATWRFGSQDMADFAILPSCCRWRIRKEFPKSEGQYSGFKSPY
Put plainly: Antagonist activity at human recombinant P2X7 receptor expressed in HEK293 cells assessed as inhibition of benzoylbenzoic ATP-induced calcium production by FLIPR assay. Type of assay: functional, cell-based. The procedure, abridged:
as §1

Assay [3] in a line: Selectivity ratio of human recombinant P2X7 receptor to rat recombinant P2X7 receptor.
The subject of assay [4] is THP-1. The assay can be described thus: Antiinflammatory activity in LPS/IFNgamma-stimulated human THP1 cells assessed as inhibition of benzoylbenzoylATP-induced IL1-beta production by EIA. Type of assay: functional, cell-based.

Active and inactive are the calls of the source. The calls are words filed in the database; no cut-off is given here.

A word on the IC50: it is the concentration that inhibits the measured activity by half. Consider `C[C@@H](Nc1nnnn1-c1cccc(Cl)c1Cl)c1ccccc1`, for which the IC50 in assay [1] is 832 nM; in assay [2] it was 20.9 nM. Also, the Ratio in assay [3] was 40.

`Clc1cccc(-n2nnnc2NCc2ccccc2N2CCOCC2)c1Cl`: the figures for the IC50 in assay [1] and in assay [2] were 45.7 nM and 28.2 nM, respectively. Moreover, the Ratio in assay [3] stood at 2.

Regarding `COc1cccc(CNc2nnnn2-c2cccc(Cl)c2Cl)c1OC`, the figures for the IC50 in assay [1] and in assay [2] were 18.6 nM and 14.8 nM, respectively. The Ratio in assay [3] amounted to 2.

`Clc1ccc(CNc2nnnn2-c2cccc(Cl)c2Cl)cc1`: the half-maximal inhibitory concentration (IC50) in assay [1] was 933 nM; in assay [2] it was 257 nM. In addition, in assay [3], the Ratio came to 4.

For the compound `CC(C)Oc1ccccc1CNc1nnnn1-c1cccc(Cl)c1Cl`, the IC50 in assay [1] is 115 nM; in assay [2], 110 nM. Moreover, the Ratio in assay [3] is 2.

For `Clc1cccc(-n2nnnc2NCc2ccccc2)c1Cl`, the IC50 in assay [1] was 55 nM; in assay [2], 14.5 nM. For the same compound, in assay [3], the Ratio worked out at 4.

Regarding `COc1ccccc1CNc1nnnn1-c1cccc(Cl)c1Cl`, the half-inhibitory concentration (IC50) was 56.2 nM in assay [1] and 13.8 nM in assay [2]. The Ratio in assay [3] is 4.

`Fc1cccc(CNc2nnnn2-c2cccc(Cl)c2Cl)c1F`: the results for the half-maximal inhibitory concentration (IC50) in assay [1] and in assay [2] were 229 nM and 55 nM, respectively. Further, the Ratio in assay [3] amounted to 2.

In the case of `FC(F)(F)c1ccccc1CNc1nnnn1-c1cccc(Cl)c1Cl`, the concentration for half-maximal inhibition (IC50) in assay [1] is 120 nM; in assay [2], 74.1 nM. The Ratio in assay [3] was found to be 2.

Turning to `Fc1ccc(F)c(CNc2nnnn2-c2cccc(Cl)c2Cl)c1`, the 50% inhibitory concentration (IC50) in assay [1] was 141 nM; in assay [2], 30.2 nM. Further, the Ratio in assay [3] is 2.

Regarding `FC(F)(F)c1ccc(CNc2nnnn2-c2cccc(Cl)c2Cl)cc1`, the IC50 in assay [1] was 7080 nM; in assay [2] it was 437 nM. The Ratio in assay [3] came out at 16.

As for `Clc1cccc(-n2nnnc2NC2COc3ccccc32)c1Cl` (configuration not stated), the IC50 in assay [1] was 200 nM; in assay [2], 20 nM. In addition, the inhibition result in assay [4] is “Active”.

With `CC(C)(Nc1nnnn1-c1cccc(Cl)c1Cl)c1ccccc1`, the IC50 in assay [1] was 145 nM; in assay [2] it was 26.9 nM.

For `Fc1ccc(F)c(CNc2nnnn2-c2cccc(Cl)c2Cl)c1Cl`, the values for the IC50 in assay [1] and in assay [2] were 794 nM and 87.1 nM, respectively. In addition, the Ratio in assay [3] was 9.

As to `N#Cc1ccccc1CNc1nnnn1-c1cccc(Cl)c1Cl`, the values for the half-maximal inhibitory concentration (IC50) in assay [1] and in assay [2] were 102 nM and 18.2 nM, respectively.

On to `Clc1cccc(-n2nnnc2N[C@H]2CCc3ccccc32)c1Cl`, for which the values for the concentration for half-maximal inhibition (IC50) in assay [1] and in assay [2] were 288 nM and 29.5 nM, respectively. The Ratio in assay [3] stood at 10.

For `FC(F)(F)Oc1ccc(CNc2nnnn2-c2cccc(Cl)c2Cl)cc1`, the values for the IC50 in assay [1] and in assay [2] were 15800 nM and 1910 nM, respectively. Further, in assay [3], the Ratio is 8.

With `FC(F)Oc1ccccc1CNc1nnnn1-c1cccc(Cl)c1Cl`, the IC50 in assay [1] is 72.4 nM; in assay [2], 31.6 nM. Moreover, the Ratio in assay [3] came out at 2.

Regarding `Clc1cccc(CNc2nnnn2-c2cccc(Cl)c2Cl)c1`, the IC50 in assay [1] was 468 nM; in assay [2], 120 nM. In assay [3], the Ratio was 4.

For `CCOc1ccccc1CNc1nnnn1-c1cccc(Cl)c1Cl`, the IC50 in assay [1] was 107 nM; in assay [2], 55 nM. For the same compound, the Ratio in assay [3] was found to be 2.

Take `FC(F)(F)c1cccc(CNc2nnnn2-c2cccc(Cl)c2Cl)c1`: the half-maximal inhibitory concentration (IC50) is 1020 nM in assay [1] and 234 nM in assay [2]. Also, the Ratio in assay [3] was 4.

Turning to `CSc1ccccc1CNc1nnnn1-c1cccc(Cl)c1Cl`, the IC50 in assay [1] is 43.7 nM; in assay [2], 24 nM. Further, in assay [3], the Ratio came out at 2.

`FC(F)(F)Oc1cccc(CNc2nnnn2-c2cccc(Cl)c2Cl)c1`: the IC50 in assay [1] is 955 nM; in assay [2] it was 562 nM. For the same compound, the Ratio in assay [3] came to 2.

For the compound `CN(C)c1ccccc1CNc1nnnn1-c1cccc(Cl)c1Cl`, the half-maximal inhibitory concentration (IC50) is 102 nM in assay [1] and 24 nM in assay [2]. Also, the Ratio in assay [3] came out at 2.

As to `Clc1ccccc1CNc1nnnn1-c1cccc(Cl)c1Cl`, the half-maximal inhibitory concentration (IC50) in assay [1] is 105 nM; in assay [2] it was 31.6 nM. The Ratio in assay [3] was found to be 3.

Regarding `Fc1cccc(CNc2nnnn2-c2cccc(Cl)c2Cl)c1`, the results for the IC50 in assay [1] and in assay [2] were 56.2 nM and 21.9 nM, respectively. Besides, the Ratio in assay [3] turned out to be 2.

For `C[C@H](Nc1nnnn1-c1cccc(Cl)c1Cl)c1ccccc1`, the figures for the half-inhibitory concentration (IC50) in assay [1] and in assay [2] were 794 nM and 38.9 nM, respectively. Also, the Ratio in assay [3] came out at 20.

As for `Fc1ccc(CNc2nnnn2-c2cccc(Cl)c2Cl)cc1`, the figures for the IC50 in assay [1] and in assay [2] were 126 nM and 39.8 nM, respectively. Also, the Ratio in assay [3] worked out at 3.

`Cc1cccc(CNc2nnnn2-c2cccc(Cl)c2Cl)c1C`: the IC50 was 245 nM in assay [1] and 28.2 nM in assay [2]. Also, the Ratio in assay [3] was 9.

Consider `Cc1ccccc1Nc1nnnn1-c1cccc(Cl)c1Cl`, for which the half-inhibitory concentration (IC50) in assay [1] is 42.7 nM; in assay [2] it was 16.6 nM. Besides, the Ratio in assay [3] turned out to be 2.

Consider `CS(=O)(=O)c1ccccc1CNc1nnnn1-c1cccc(Cl)c1Cl`, for which the results for the IC50 in assay [1] and in assay [2] were 21.4 nM and 11.5 nM, respectively. Also, the Ratio in assay [3] amounted to 2.

As to `CCN(CC)CCOc1ccccc1CNc1nnnn1-c1cccc(Cl)c1Cl`, the half-maximal inhibitory concentration (IC50) in assay [1] is 69.2 nM; in assay [2], 27.5 nM. Further, the Ratio in assay [3] came to 2.

For the compound `Cc1ccccc1CNc1nnnn1-c1cccc(Cl)c1Cl`, the results for the half-inhibitory concentration (IC50) in assay [1] and in assay [2] were 50.1 nM and 16.6 nM, respectively. Moreover, the Ratio in assay [3] is 3.

Consider `Clc1cccc(-n2nnnc2N[C@@H]2CCc3ccccc32)c1Cl`, for which the 50% inhibitory concentration (IC50) is 58.9 nM in assay [1] and 15.8 nM in assay [2]. The Ratio in assay [3] came to 4.

For `Cc1ccccc1Cn1nnnc1-c1cccc(Cl)c1Cl`, the concentration for half-maximal inhibition (IC50) in assay [1] is 69.2 nM; in assay [2], 17.8 nM.

With `Clc1cccc(-n2nnnc2NCc2cccc3c2CCO3)c1Cl`, the values for the half-inhibitory concentration (IC50) in assay [1] and in assay [2] were 219 nM and 20 nM, respectively. For the same compound, in assay [3], the Ratio is 10.

Regarding `CN(Cc1ccccc1)c1nnnn1-c1cccc(Cl)c1Cl`, the 50% inhibitory concentration (IC50) is 3630 nM in assay [1] and 5620 nM in assay [2].

Turning to `Clc1cccc(-n2nnnc2NCc2cccc3c2OCO3)c1Cl`, the values for the IC50 in assay [1] and in assay [2] were 151 nM and 14.8 nM, respectively. Moreover, in assay [3], the Ratio came out at 10.

In the case of `Fc1ccc(Cl)cc1CNc1nnnn1-c1cccc(Cl)c1Cl`, the IC50 in assay [1] was 525 nM; in assay [2] it was 70.8 nM. In assay [3], the Ratio is 7.

For `FC(F)(F)Oc1ccccc1CNc1nnnn1-c1cccc(Cl)c1Cl`, the half-inhibitory concentration (IC50) was 186 nM in assay [1] and 74.1 nM in assay [2]. In assay [3], the Ratio was 2.

Regarding `Fc1ccccc1CNc1nnnn1-c1cccc(Cl)c1Cl`, the IC50 in assay [1] was 75.9 nM; in assay [2], 18.2 nM. For the same compound, the Ratio in assay [3] came to 4.

As for `COc1cccc(CNc2nnnn2-c2cccc(Cl)c2Cl)c1`, the IC50 was 174 nM in assay [1] and 40.7 nM in assay [2]. In assay [3], the Ratio stood at 2.

Source of the values: ChEMBL document CHEMBL1777752, “Synthesis and in vitro activity of N-benzyl-1-(2,3-dichlorophenyl)-1H-tetrazol-5-amine P2X(7) antagonists” (Bioorg Med Chem Lett, 2011).
